TbMetRS inhib: Trypanosoma brucei MetRS inhibition. purified T. brucei MetRS, ATP depletion, Kinase-Glo luminescence. inhibition, % at 11.9 µM. 0.4% of 360,000 active. AID 624268;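 active means inhibition above a per-plate cutoff of the control wells' mean inhibition plus 3 SD, cut at about 5.5% in these data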
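System: purified T. brucei MetRS enzyme / Detection: Kinase-Glo luciferase luminescence reporting remaining unconsumed ATP / Medium: HEPES buffer with MgCl2, KCl, DTT, spermine, BSA, pyrophosphatase / Replication: singlicate, one well per compound / Evaluation: percent inhibition relative to median high and low control wells / Schedule: 2 h aminoacylation at 25 °C after 15 min preincubation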
PDI inh: blocks human protein disulfide isomerase activity. P07237. PDI insulin aggregation turbidity, A650, 90 min. inhibition, % at 10 µM. 0.052% of 350,000 active. AID 588391;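 active means mean inhibition across replicates of 30% or more, whatever share of single replicates reach that level; inconclusive means mean inhibition below 30% while every single replicate reaches 30%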
ERp5 block: inhibitors of human ERp5 | Q15084 | inhibition, % at 9.99 µM | 0.05% of 350,000 active | ERp5 insulin aggregation, absorbance 650 nm, 90 min;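 active means mean replicate inhibition above about 25%, with every replicate also reaching it, limit read from the data, passing the limit was not always enough; inconclusive means only one of those two criteria met; inactive means neither criterion met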
Target sequence (Q15084 whole entry, looked up): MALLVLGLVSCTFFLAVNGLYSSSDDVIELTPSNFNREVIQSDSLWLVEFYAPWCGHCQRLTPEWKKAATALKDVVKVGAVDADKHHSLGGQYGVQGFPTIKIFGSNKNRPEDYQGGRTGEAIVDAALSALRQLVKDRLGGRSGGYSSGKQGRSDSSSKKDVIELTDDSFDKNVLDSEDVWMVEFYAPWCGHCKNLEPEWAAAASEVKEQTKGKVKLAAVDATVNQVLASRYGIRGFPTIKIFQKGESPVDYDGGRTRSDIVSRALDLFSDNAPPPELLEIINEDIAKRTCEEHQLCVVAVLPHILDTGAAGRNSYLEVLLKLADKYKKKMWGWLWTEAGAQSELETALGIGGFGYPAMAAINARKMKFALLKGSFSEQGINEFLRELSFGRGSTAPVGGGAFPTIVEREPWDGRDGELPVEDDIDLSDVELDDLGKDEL
TbMetRS confirm: Trypanosoma brucei MetRS inhibition confirmed; inhibition, % at 11.9 µM; T. brucei MetRS enzyme, luminescence (ATP depletion); shares compounds with TbMetRS inhib; AID 624412; 93% of 1,400 active; in the data active means inhibition above about 7%
Jurkat cytotox: Jurkat T cell cytotoxicity for MetRS hits | shares compounds with TbMetRS inhib | Jurkat cells viability, ATP luminescence | inhibition, % at 8.3 µM | 12% of 1,400 active; in the data active means inhibition above about 15%
Tb MetRS inh FP: T. brucei MetRS inhibition, orthogonal assay; shares compounds with TbMetRS inhib; purified T. brucei MetRS, fluorescence polarization; inhibition, % at 11.9 µM; 44% of 1,400 active; AID 651607; in the data active means inhibition above about 17%
Large screens that a line does not name were inactive (follow-up assays come after a bar, where shown). The list is not random: actives were taken first. Their share in the collection is about 0.4%.

C(=N\Nc1nc2ccccc2[nH]1)/c1ccc2c(c1)OCO2	none
COc1cccc(NC(=O)N(C)C[C@@H]2Oc3cc(C#CC4(O)CCCC4)ccc3S(=O)(=O)N([C@@H](C)CO)C[C@@H]2C)c1	none (no result: TbMetRS inhib, PDI inh)
C[C@@H]1CN([C@H](C)CO)S(=O)(=O)c2ccc(-c3ccc(F)cc3)cc2O[C@@H]1CN(C)S(C)(=O)=O	none (no result: TbMetRS inhib, PDI inh)
Cc1noc(C)c1NC(=O)Nc1ccc2c(c1)C(=O)N([C@@H](C)CO)C[C@@H](C)[C@@H](CN(C)Cc1ccccc1)OCCCC[C@H](C)O2	none (no result: TbMetRS inhib, PDI inh)
O=C(Nc1ccc(Cl)cc1)Nc1ccc(S(=O)(=O)Nc2ncccn2)cc1	TbMetRS inhib 6.2 | TbMetRS confirm 8.4 | Jurkat cytotox inactive | Tb MetRS inh FP inactive
CCOC(=O)C1Cc2c([nH]c3ccccc23)C(C)N1 (configuration not stated)	none
Cc1ccccc1N1C(=O)CC(N(O)c2ccccc2)C1=O (configuration not stated)	none (no result: ERp5 block)
NS(=O)(=O)c1cccc(NC(=O)CSc2nc3ccccc3[nH]2)c1	TbMetRS inhib 7.8 | TbMetRS confirm 16.0 | Jurkat cytotox inactive | Tb MetRS inh FP inactive
O=C(C1CCCCC1)N1CC2(C1)[C@H](c1ccccc1)[C@H](CO)N2C(=O)NC1CCCC1	none (no result: TbMetRS inhib, PDI inh)
CO[C@H]1CN(C)C(=O)c2cc(NC(=O)Nc3cc(Cl)cc(Cl)c3)ccc2OC[C@H](C)NC[C@H]1C	none (no result: TbMetRS inhib, PDI inh)
O=C(O)c1ccc(-n2cncn2)c([N+](=O)[O-])c1	ERp5 block inconclusive
COc1cc2[nH]c3c(N4CCN(c5ccc(Cl)cc5)CC4)ncnc3c2cc1OC	none (no result: ERp5 block)
COC(=O)CN1C(=S)N(Cc2ccccc2)C(=O)C1CC(=O)Nc1ccc(OC)cc1 (configuration not stated)	none (no result: ERp5 block)
O=C(/C=C/c1ccc(Cl)cc1Cl)Nc1ccncc1	none (no result: ERp5 block)
O=c1[nH]c2ccc(Cl)cc2c(=O)n1Cc1ccco1	TbMetRS inhib 9.4 (no result: ERp5 block) | TbMetRS confirm 28 | Jurkat cytotox inactive | Tb MetRS inh FP inactive
COc1ccc(N2C[C@H](CSC)[C@@H](CC(=O)Nc3ccc(Br)cc3)C2=O)cc1	TbMetRS inhib 19 | TbMetRS confirm 43 | Jurkat cytotox inactive | Tb MetRS inh FP 19
O=C(CCCCC(=O)Nc1ccc(F)cc1)Nc1ccc(F)cc1	none
COc1ccc(NC(=O)CC2C(=O)N(C)C(=S)N2CCc2ccc(F)cc2)cc1 (configuration not stated)	TbMetRS inhib 50 | TbMetRS confirm 67 | Jurkat cytotox inactive | Tb MetRS inh FP 43
CN(C)S(=O)(=O)c1cccc(NC(=O)c2ccc(Sc3nncn3C)c([N+](=O)[O-])c2)c1	none
O=C(Nc1ccc(F)c(Cl)c1)C1CC(=O)n2c(nc3ccccc32)N1 (configuration not stated)	TbMetRS inhib 74.4, ERp5 block inconclusive | TbMetRS confirm 89.5 | Jurkat cytotox inactive | Tb MetRS inh FP 76.2
O=C(CC(=O)Nc1ccc(F)cc1)Nc1ccc(F)cc1	TbMetRS inhib 7.0 | TbMetRS confirm 18.1 | Jurkat cytotox inactive | Tb MetRS inh FP inactive
CCNC(=O)CC1C(=O)N(c2ccc(F)cc2)C(=S)N1CCc1ccncc1 (configuration not stated)	none
O=C(CSc1nc2ccccc2[nH]1)NCc1ccco1	none
NC(=O)Cn1ccc(O)c(Cc2ccc(Cl)cc2Cl)c1=O	TbMetRS inhib 24.5 | TbMetRS confirm 37.2 | Jurkat cytotox inactive | Tb MetRS inh FP 19.8
C[C@H](CO)N1C[C@H](C)[C@@H](CN(C)C)Oc2ccc(NC(=O)NC3CCCCC3)cc2C1=O	none (no result: TbMetRS inhib, PDI inh)
Cc1ccc2nc(SC(C)C(=O)Nc3cccc([N+](=O)[O-])c3)[nH]c2c1 (configuration not stated)	TbMetRS inhib 38 (no result: ERp5 block) | TbMetRS confirm 64 | Jurkat cytotox inactive | Tb MetRS inh FP 37
COc1ccc(NC(=O)Nc2ccc3c(c2)C(=O)N([C@H](C)CO)C[C@@H](C)[C@@H](CN(C)S(=O)(=O)c2ccccc2)OCCCC[C@H](C)O3)cc1	none (no result: TbMetRS inhib, PDI inh)
COc1ccc([C@@H]2C=C(C(=O)N3CCCCC3)O[C@H](OCc3ccc(CO)cc3)C2)cc1	none (no result: TbMetRS inhib, PDI inh)
O=Cc1cc([N+](=O)[O-])ccc1N1CCN(Cc2ccc3c(c2)OCO3)CC1	TbMetRS inhib 8.1 | TbMetRS confirm 18 | Jurkat cytotox inactive | Tb MetRS inh FP inactive
C[C@@H]1CCCCO[C@@H](CN(C)C(=O)Nc2cccc3ccccc23)[C@H](C)CN([C@H](C)CO)C(=O)c2cc(NS(=O)(=O)c3cccs3)ccc2O1	none (no result: TbMetRS inhib, PDI inh)
COc1ccc(CCN2C(=S)N(C)C(=O)C2CC(=O)Nc2ccc(OC)cc2)cc1 (configuration not stated)	TbMetRS inhib 44 | TbMetRS confirm 62 | Jurkat cytotox inactive | Tb MetRS inh FP 31
O=C(Nc1ccc(F)cc1)C1CC(=O)n2c(nc3ccccc32)N1 (configuration not stated)	TbMetRS inhib 17.7 (no result: ERp5 block) | TbMetRS confirm 34.1 | Jurkat cytotox inactive | Tb MetRS inh FP inactive
O=C(NNC(=O)c1cccnc1)Nc1ccc(Cl)c(Cl)c1	none (no result: ERp5 block)
C#CCOCCOCCOCCNc1nc(N2CCN(C(=O)[C@H](CCCCN)n3cc(CC(C)O)nn3)CC2)nc(N2CCN(C(=O)[C@H](Cc3ccc(O)cc3)n3cc(CCO)nn3)CC2)n1 (some centres not stated)	none
O=C(Nc1cccc(F)c1)N1CC(=O)N2[C@H](CO)[C@H](c3ccc(C#Cc4cccnc4)cc3)[C@@H]2C1	none (no result: TbMetRS inhib, PDI inh)
Cc1cccc(C(=O)Nc2cc(Cl)ccc2-n2cncn2)c1[N+](=O)[O-]	none
COc1ccc2[nH]cc(C(=O)CN3CCN(C(=O)c4ccco4)CC3)c2c1	TbMetRS inhib 6.4 (no result: ERp5 block) | TbMetRS confirm inactive | Jurkat cytotox inactive | Tb MetRS inh FP inactive
C[C@@H]1CN([C@H](C)CO)S(=O)(=O)c2ccc(C#CC3CCCC3)cc2O[C@H]1CN(C)C(=O)C1CC1	none (no result: TbMetRS inhib, PDI inh)
COc1ccc(NC(=O)CC2C(=O)N(C)C(=S)N2Cc2cccs2)cc1 (configuration not stated)	none
CN1CCN(C(=O)C[C@@H]2C=C[C@H](NS(=O)(=O)c3cccc(F)c3)[C@H](CO)O2)CC1	none (no result: TbMetRS inhib, PDI inh)
O=C(C[C@H]1C(=O)N(c2ccc(Br)cc2)C[C@@H]1Cc1ccccc1)Nc1ccccc1	none
COc1ccc(CNC(=S)Nc2ccccc2)cc1Cl	none
O=C(Nc1ccc(Cl)cc1)c1ccc(-n2cncn2)c([N+](=O)[O-])c1	TbMetRS inhib 42 (no result: ERp5 block) | TbMetRS confirm 62 | Jurkat cytotox inactive | Tb MetRS inh FP 33
O=C(C(=O)N1CCN(c2ccccc2Cl)CC1)c1c[nH]c2ccccc12	TbMetRS inhib 13 | TbMetRS confirm 24 | Jurkat cytotox 18 | Tb MetRS inh FP inactive
O=C(c1ccc(-n2cncn2)c([N+](=O)[O-])c1)N1CCN(S(=O)(=O)c2ccccc2F)CC1	none
O=C(CNC(=O)c1ccc2c(c1)OCO2)N/N=C(Br)/C=C/c1ccccc1	TbMetRS inhib 35 (no result: ERp5 block) | TbMetRS confirm 52 | Jurkat cytotox 29 | Tb MetRS inh FP 42
O=C(C/C=N\OCc1ccc(Cl)cc1Cl)Nc1ccccc1	none
O=c1c(OC2OC(CO)C(O)C(O)C2OC2OC(CO)C(O)C(O)C2OC2OC(CO)C(O)C(O)C2O)c(-c2ccc(O)c(O)c2)oc2cc(O)cc(O)c12 (configuration not stated)	none (no result: PDI inh)
O=C(C/C=N\OCc1ccc([N+](=O)[O-])cc1)Nc1ccccc1	TbMetRS inhib 13 | TbMetRS confirm 31 | Jurkat cytotox inactive | Tb MetRS inh FP inactive
